According to PMC4841444 (Lipids, 2015):

What was measured:
recombinant HIV-1-RT = recombinant HIV-1-RT (Human immunodeficiency virus type 1 group M subtype B, UniProt P03366); test: Reverse Transcriptase Colorimetric Assay; format: biochemical
[1] = Cytotoxicity against PBMC; format: cell-based; details: human, peripheral blood mononuclear cells (PBMC)
Procedure, shortened: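 PBMCs from healthy volunteers, grown in IL-2-supplemented medium, seeded at 20,000 cells/well and exposed to fatty acids at 5–500 µM final. Incubation 3 days at 37 °C in humidified 5% CO2. Viability read by MTT.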

HIV-1 RT = details: read-out: IC50 against HIV-1 RT; non-competitive inhibitor; cited from earlier work

Row | SMILES | IC50 (recombinant HIV-1-RT) [µM] | IC50 at 3 days [1] [µM] | IC50 (HIV-1 RT) [µM] | inhibition of the HIV-1 RT enzyme (in words) (recombinant HIV-1-RT; recombinant HIV-1 RT, colorimetric assay)
1 | CCCCCCCCCCCCCC#CCCCCC(=O)O [6-Icosynoic acid] | > 1000 |  |  | 
2 | CCCCCCCCCCCCCCCCCCCC#CCCCC(=O)O [1a, 5-Pentacosynoic acid] | 24 ± 1 | > 500 |  | 
3 | CCCCCCCCCCCCCCC/C=C\CCCCCCCC(=O)O [2b, (9Z)-9-Pentacosenoic acid] | 54 ± 1 | > 500 |  | 
4 | CCCCCCCCCCCCCCCCCCC/C=C\CCCC(=O)O [2a, (5Z)-5-Pentacosenoic acid] | 38 ± 1 | > 500 |  | 
5 | CCCCCCCC/C=C\CCCCCCCCCCCCCC(=O)O [Nervonic acid, cis-15-tetracosenoic acid] | 12 ± 1 | > 500 | 4.8 | 
6 | CCCCCCCCCCCCCCCC(=O)O [Palmitic acid] | > 1000 |  |  | 
7 | CCCCCCCCCCCCCCCCCCCCCCC#CC(=O)O [2-Pentacosynoic acid] | 566 ± 1 |  |  | 
8 | CCCCCCCCCCCCCCCC#CCCCCCCCC(=O)O [1b, 9-Pentacosynoic acid] |  | > 500 |  | 
9 | CCCCCCCCCCC#CCCCCC(=O)O [6-Heptadecynoic acid] | > 1000 |  |  | 
10 | CCCCCCCCCCCCCCCCCCCCCCCCC(=O)O [Pentacosanoic acid] |  |  |  | does not inhibit HIV-1 RT at all
